{
  "source": "paper PMC7304851",
  "about": "(Journal for Immunotherapy of Cancer, 2020)",
  "key": {"[1]": {"test_system": "primary human peripheral blood mononuclear cells (PBMCs)", "assay": "EP4 agonist in PBMCs, TNF-α and CXCL10 by RT-PCR", "format": "cell-based", "settings": "PBMCs from healthy donors incubated with EP4 agonist"}, "[2]": {"test_system": "relapsed or refractory classical Hodgkin’s lymphoma", "settings": "cited from earlier work"}, "[3]": {"test_system": "mouse syngeneic tumor models", "settings": "dependent on myeloid cells and CD8+ T cells; cited from earlier work"}, "[4]": {"test_system": "EP4-regulated genes and immune-related circulating factors", "assay": "Blood gene expression, serum cytokines/chemokines, flow cytometry", "format": "in vivo, human", "outline": "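Patients with advanced tumors took oral drug once daily (125–750 mg) in 21-day cycles. mRNA isolated from blood was profiled on a 92-gene TaqMan Low Density Array panel. Serum/plasma levels of 36 immune-related circulating factors were measured by proteomics, ELISA and Meso Scale Discovery multiplex. Blood immune subsets were assessed by eight-color flow cytometry. Cycle 1 day 15 was compared with baseline by paired t-test.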"}, "FDG-avid tumor lesions": {"test_system": "FDG-avid tumor lesions", "assay": "18FDG-PET metabolic response", "format": "in vivo, human"}, "[5]": {"assay": "Clinical pharmacokinetics in plasma", "format": "in vivo, human"}, "[6]": {"assay": "Phase 1 safety and tolerability", "format": "in vivo, human"}, "[7]": {"test_system": "immune-cell infiltration in tumor", "assay": "Paired tumor biopsies: immunohistochemistry and TLDA gene expression", "format": "in vivo, human"}, "[8]": {"test_system": "Pan02 pancreatic syngeneic tumor model", "assay": "Preclinical FDG-PET, Pan02 model", "format": "in vivo, mouse", "settings": "data not shown"}, "advanced tumors": {"test_system": "advanced tumors", "assay": "Tumor response by irRECIST, survival and treatment duration", "format": "in vivo, human"}, "[9]": {"test_system": "4T1 breast syngeneic tumor model", "assay": "Preclinical FDG-PET, 4T1 model", "format": "in vivo, mouse", "settings": "4T1 breast model, data not shown"}, "macrophage infiltration": {"test_system": "macrophage infiltration", "settings": "preclinical models; cited from earlier work"}, "[10]": {"settings": "blood, on treatment versus baseline"}, "[11]": {"settings": "cycle 1 day 15 compared with baseline"}, "[12]": {"settings": "all patients, combined incidence"}},
  "note": "“Also recorded” adds a separate entry of the source.",
  "data": [
    {"molecule": "CCCCC[C@H](O)/C=C/[C@H]1[C@H](O)CC(=O)[C@@H]1CCCCCCCO", "note": "[PGE1-OH]", "values": [
      {"measurement": "expression of TNF-α and CXCL10", "setting": "[1]", "value": "dose-dependent down-regulation; also recorded: dose-dependently suppressed"}
    ]},
    {"molecule": "CC1(C)CC=C(c2nc(C3CC(C)(C)OC(C)(C)C3)ccc2NC(=O)c2nc(C#N)c[nH]2)CC1", "note": "[JNJ-40346527]", "values": [
      {"measurement": "objective response rate", "setting": "[2]; 1/21 patients had complete response", "value": 5, "unit": "%"},
      {"measurement": "patients who achieved stable disease", "setting": "[2]; 11/21 patients", "value": 55, "unit": "%"}
    ]},
    {"molecule": "C[C@H](NC(=O)c1c(C(F)F)nn(C)c1Oc1cccc(C(F)(F)F)c1)c1ccc(C(=O)O)cc1", "note": "[E7046]", "values": [
      {"measurement": "growth of multiple mouse syngeneic tumor models", "setting": "[3]", "value": "inhibited the growth"},
      {"measurement": "circulating gene expression of CD274 (PD-L1) and PDCD1LG2 (PD-L2)", "setting": "[4]; [10]", "value": "increased expression"},
      {"measurement": "circulating gene expression of EOMES, PTGER4 and IDO1", "setting": "[4]; [10]", "value": "decreased expression"},
      {"measurement": "number of genes modulated in blood out of a 92-immune-gene panel", "setting": "[4]; [11]", "value": 16},
      {"measurement": "number of serum cytokines and chemokines modulated out of a panel of 36", "setting": "[4]; [11]", "value": 14},
      {"measurement": "serum level of CXCL10", "setting": "[4]; cycle 1 day 15 compared with baseline, p=0.0015", "value": "significantly upregulated"},
      {"measurement": "serum level of CCL5", "setting": "[4]; cycle 1 day 15 compared with baseline, p=0.0292", "value": "significantly upregulated"},
      {"measurement": "major immune cell subsets in the blood (T cells, B cells, natural killer cells, MDSC)", "setting": "[4]; eight-color flow cytometry, data not shown", "value": "no significant changes"},
      {"measurement": "patients with partial metabolic response (18FDG-PET)", "setting": "FDG-avid tumor lesions; 15 evaluable patients (3/15), SUVmax reduction ≥25%", "value": 20, "unit": "%"},
      {"measurement": "FDG-PET signal reduction (partial metabolic response)", "setting": "FDG-avid tumor lesions; individual patient case", "value": 31, "unit": "%"},
      {"measurement": "duration of treatment of the three patients with partial metabolic responses", "setting": "FDG-avid tumor lesions; longest among all patients", "value": "145 to 208", "unit": "days"},
      {"measurement": "exposure versus dose", "setting": "[5]; 125 to 750 mg", "value": "dose proportional up to 500 mg, with no incremental increase at 750 mg"},
      {"measurement": "Free E7046 concentration versus Ki of EP4 inhibition", "setting": "[5]; all four doses, cycle 1 day 8", "value": "reached or exceeded the preclinical Ki value"},
      {"measurement": "accumulation on multiple dosing", "setting": "[5]; daily oral dosing", "value": "twofold to threefold"},
      {"measurement": "time to maximum drug concentration", "setting": "[5]; postdose, across all doses", "value": "~ 2 hours"},
      {"measurement": "TEAE incidence diarrhea", "setting": "[6]; 750 mg dose cohort", "value": 42.9, "unit": "%"},
      {"measurement": "TEAE incidence fatigue", "setting": "[6]; 750 mg dose cohort", "value": 42.9, "unit": "%"},
      {"measurement": "TEAE incidence nausea", "setting": "[6]; 750 mg dose cohort", "value": 42.9, "unit": "%"},
      {"measurement": "Dose-limiting toxicities (DLTs)", "setting": "[6]; 125, 250, 500 and 750 mg orally once daily, cycle 1", "value": "No dose-limiting toxicities were observed; also recorded: no DLTs observed; also recorded: No DLTs were reported"},
      {"measurement": "Maximum tolerated dose (MTD)", "setting": "[6]; 125 to 750 mg orally once daily", "value": "not reached"},
      {"measurement": "fatal treatment-related TEAE", "setting": "[6]; all patients", "value": "No patients experienced a fatal treatment-related TEAE"},
      {"measurement": "patients who discontinued treatment due to TEAEs", "setting": "[6]; all patients", "value": 17, "unit": "%"},
      {"measurement": "patients with grade ≥3 treatment-related TEAEs", "setting": "[6]; all patients", "value": 10, "unit": "%"},
      {"measurement": "patients with treatment-related SAEs", "setting": "[6]; all patients (3/30)", "value": 10, "unit": "%"},
      {"measurement": "patients with at least 1 TEAE", "setting": "[6]; all patients (n=30)", "value": 93, "unit": "%"},
      {"measurement": "TEAE (all grades) diarrhea", "setting": "[6]; [12]", "value": 33.3, "unit": "%"},
      {"measurement": "TEAE (all grades) fatigue", "setting": "[6]; [12]", "value": 36.7, "unit": "%"},
      {"measurement": "TEAE (all grades) nausea", "setting": "[6]; [12]", "value": 30, "unit": "%"},
      {"measurement": "tumor gene expression of TNF-α and CXCL10", "setting": "[7]; 10 paired biopsies, without reaching statistical significance", "value": "upregulation"},
      {"measurement": "increase in expression of CXCL10 in the tumor", "setting": "[7]; individual patient case", "value": "~ 20%"},
      {"measurement": "increase in percentage of CD8+ T cells in the tumor", "setting": "[7]; individual patient case", "value": 31, "unit": "%"},
      {"measurement": "CD3+ and CD8+ T cells in tumor tissues (immunohistochemistry)", "setting": "[7]; paired biopsies of 11 patients, baseline to cycle 2 day 1", "value": "significant increase"},
      {"measurement": "FDG-PET signal compared with vehicle treatment", "setting": "[8]", "value": "decreased the FDG-PET signal"},
      {"measurement": "best response of stable disease, number of patients", "setting": "advanced tumors; 125 mg", "value": 2},
      {"measurement": "patients with best response of durable stable disease for ≥18 weeks", "setting": "advanced tumors; 125 mg (n=2/8)", "value": 25, "unit": "%"},
      {"measurement": "best response of stable disease, number of patients", "setting": "advanced tumors; 250 mg", "value": 2},
      {"measurement": "patients with best response of durable stable disease for ≥18 weeks", "setting": "advanced tumors; 250 mg (n=2/8)", "value": 25, "unit": "%"},
      {"measurement": "best response of stable disease, number of patients", "setting": "advanced tumors; 750 mg", "value": 3},
      {"measurement": "patients with longer duration of treatment on E7046 compared with most recent prior anticancer therapy", "setting": "advanced tumors; 10 patients of 30", "value": 33, "unit": "%"},
      {"measurement": "disease control rate", "setting": "advanced tumors; all patients (n=30)", "value": 23, "unit": "%"},
      {"measurement": "objective responses by irRECIST", "setting": "advanced tumors; all patients (n=30)", "value": "no objective responses"},
      {"measurement": "patients with best response of stable disease (irRECIST)", "setting": "advanced tumors; all patients (n=30)", "value": 23, "unit": "%"},
      {"measurement": "median duration of treatment", "setting": "advanced tumors; all patients, range: 1.1–30", "value": 5.9, "unit": "weeks"},
      {"measurement": "FDG-PET signal compared with vehicle treatment", "setting": "[9]", "value": "decreased the FDG-PET signal"}
    ]},
    {"molecule": "CN(C)CC(=O)N1CCC(c2ccc(NC(=O)c3nc(C#N)c[nH]3)c(C3=CCCCC3)c2)CC1", "note": "[JNJ-28312141]", "values": [
      {"measurement": "macrophage infiltration", "setting": "macrophage infiltration", "value": "substantially decreased macrophage infiltration"}
    ]}
  ]
}
